Data reported in ChEMBL document CHEMBL1828577, “Design and synthesis of some new thiophene, thienopyrimidine and thienothiadiazine derivatives of antipyrine as potential antimicrobial agents” (2011).
Values after ≈ are worked out from the molar mass of the structure shown. Active and inactive are the calls of the source. The rule behind the calls is not given here.

Experiments:
Format in all cases: functional
[1] = test system: Syncephalastrum racemosum; assay: Antifungal activity against Syncephalastrum racemosum RCMB 052003 at 30 mg/ml after 3 to 4 days by agar well diffusion method; conditions: read-out: DIZ
Staphylococcus aureus [2] = assay: Antibacterial activity against Staphylococcus aureus RCMB 000106 at 30 mg/ml after 24 hrs by agar well diffusion method; conditions: RCMB 000106, 24 h, read-out: DIZ
Bacillus subtilis [3] = assay: Antibacterial activity against Bacillus subtilis RCMB 000107 at 30 mg/ml after 24 hrs by agar well diffusion method; conditions: RCMB 000107, 24 h, read-out: DIZ
Bacillus subtilis [4] = assay: Antibacterial activity against Bacillus subtilis RCMB 000107 at 10 mg/ml after 24 hrs by agar well diffusion method; conditions: for zone of inhibition at 10000 µg/mL: RCMB 000107, 24 h, read-out: DIZ
Outline: (§1)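 Agar well diffusion on nutrient agar (tryptone 1%, yeast extract 0.5%, NaCl 0.5%, agar 1%, pH 7.0). Plates spread with centrifuged pellets from a 24 h culture (about 10^4-10^6 CFU/ml). 100 µl of sample at 10 mg/mL in DMSO per 6 mm well, DMSO control. Incubated at 37 °C for 24 h. Inhibition zone diameter (mm) caliper-read three times; test run three times; mean ± SD.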

[5] = test system: Syncephalastrum racemosum; assay: Antifungal activity against Syncephalastrum racemosum RCMB 052003 at 10 mg/ml after 3 to 4 days by agar well diffusion method; conditions: for zone of inhibition at 10000 µg/mL: read-out: DIZ
Outline: (§2)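 Agar well diffusion on Sabouraud dextrose agar (glucose–peptone–agar 40:10:15). Culture grown in Sabouraud broth for 3-4 days to 10^5 CFU mL⁻¹; 0.1 mL spread per plate. Wells sealed at the bottom with 0.8% soft agar, then loaded with 100 µl sample at 10 mg mL⁻¹ in DMSO; DMSO control. Incubated at 30 °C for 3–4 days. Zone caliper-read three times; triplicate tests; mean ± SD.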

Geotrichum candidum [6] = assay: Antifungal activity against Geotrichum candidum RCMB 052006 at 10 mg/ml after 3 to 4 days by agar well diffusion method; conditions: for zone of inhibition at 10000 µg/mL: read-out: DIZ; outline: as §2
Escherichia coli [7] = assay: Antibacterial activity against Escherichia coli RCMB 000103 at 10 mg/ml after 24 hrs by agar well diffusion method; conditions: for zone of inhibition at 10000 µg/mL: RCMB 000103, 24 h, read-out: DIZ; outline: as §1
Aspergillus fumigatus [8] = assay: Antifungal activity against Aspergillus fumigatus RCMB 002003 at 10 mg/ml after 3 to 4 days by agar well diffusion method; conditions: for zone of inhibition at 10000 µg/mL: read-out: DIZ; outline: as §2
Staphylococcus aureus [9] = assay: Antibacterial activity against Staphylococcus aureus RCMB 000106 at 10 mg/ml after 24 hrs by agar well diffusion method; conditions: for zone of inhibition at 10000 µg/mL: RCMB 000106, 24 h, read-out: DIZ; outline: as §1
Candida albicans [10] = assay: Antifungal activity against Candida albicans RCMB 052002 at 10 mg/ml after 3 to 4 days by agar well diffusion method; conditions: for zone of inhibition at 10000 µg/mL: read-out: DIZ; outline: as §2
Pseudomonas aeruginosa [11] = assay: Antibacterial activity against Pseudomonas aeruginosa RCMB 000102 at 10 mg/ml after 24 hrs by agar well diffusion method; conditions: for zone of inhibition at 10000 µg/mL: RCMB 000102, 24 h, read-out: DIZ; outline: as §1
[12] = test system: Syncephalastrum racemosum; assay: Antifungal activity against Syncephalastrum racemosum RCMB 052003 after 3 to 4 days by two fold serial dilution method
Outline: (§3)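 MIC by agar plate method. Two-fold serial dilutions in Sabouraud dextrose broth, autoclaved at 121 °C for 25 min; DMSO control. Loop of culture diluted to 10⁵–10⁶ CFU mL⁻¹. Incubated at 30 °C for 3–4 days, then colonies counted. MIC taken as the lowest concentration fully inhibiting growth relative to control, ignoring a single colony or faint haze.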

Bacillus subtilis [13] = assay: Antibacterial activity against Bacillus subtilis RCMB 000107 after 24 hrs by two fold serial dilution method; conditions: RCMB 000107, 24 h
Outline: (§4)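 MIC by agar plate method. Two-fold serial dilutions in nutrient broth (beef extract 5 g, peptone 10 g per litre, pH 7.0), autoclaved at 121 °C for 25 min; DMSO control. Loop inoculum diluted to 10⁵–10⁶ CFU mL⁻¹. Incubated at 37 °C for 24 h, then colonies counted. MIC taken as the lowest concentration giving complete inhibition, ignoring a single colony or faint haze.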

Aspergillus fumigatus [14] = assay: Antifungal activity against Aspergillus fumigatus RCMB 002003 after 3 to 4 days by two fold serial dilution method; outline: as §3
Geotrichum candidum [15] = assay: Antifungal activity against Geotrichum candidum RCMB 052006 after 3 to 4 days by two fold serial dilution method; outline: as §3
Escherichia coli [16] = assay: Antibacterial activity against Escherichia coli RCMB 000103 after 24 hrs by two fold serial dilution method; conditions: RCMB 000103, 24 h; outline: as §4
Candida albicans [17] = assay: Antifungal activity against Candida albicans RCMB 052002 after 3 to 4 days by two fold serial dilution method; outline: as §3
Pseudomonas aeruginosa [18] = assay: Antibacterial activity against Pseudomonas aeruginosa RCMB 000102 after 24 hrs by two fold serial dilution method; conditions: RCMB 000102, 24 h; outline: as §4
Staphylococcus aureus [19] = assay: Antibacterial activity against Staphylococcus aureus RCMB 000106 after 24 hrs by two fold serial dilution method; conditions: RCMB 000106, 24 h; outline: as §4

Structure (SMILES) | zone of inhibition at 10000 µg/mL (Bacillus subtilis [4]) [mm] | diameter of the inhibition zone (DIZ) [5] | zone of inhibition at 10000 µg/mL (Geotrichum candidum [6]) [mm] | zone of inhibition at 10000 µg/mL (Escherichia coli [7]) [mm] | zone of inhibition at 10000 µg/mL (Aspergillus fumigatus [8]) [mm] | zone of inhibition at 10000 µg/mL (Staphylococcus aureus [9]) [mm] | zone of inhibition at 10000 µg/mL (Candida albicans [10]) [mm] | diameter of the inhibition zone (DIZ) (Pseudomonas aeruginosa [11]) | diameter of the inhibition zone (DIZ) (Escherichia coli [7]) | zone of inhibition at 10000 µg/mL [5] [mm] | other results
Clc1ccccc1C(c1ccccc1)(c1ccccc1)n1ccnc1 [CLOTRIMAZOLE] |  |  |  |  |  |  |  |  |  |  | zone of inhibition at 30000 µg/mL [1]: 20 mm
CC1(C)S[C@@H]2[C@H](NC(=O)Cc3ccccc3)C(=O)N2[C@H]1C(=O)O [PENICILLIN G] |  |  |  |  |  |  |  |  |  |  | zone of inhibition at 30000 µg/mL (Staphylococcus aureus [2]): 29.4 mm; zone of inhibition at 30000 µg/mL (Bacillus subtilis [3]): 32.5 mm
CC(=O)Nc1c(C)n(C)n(-c2ccccc2)c1=O | 13.2 | inactive | 13.4 | 11.4 | 14.3 | 15.9 | 12.2 | inactive |  |  | 
CCOC(=O)C(=O)CC(=O)Nc1c(C)n(C)n(-c2ccccc2)c1=O | 16.2 | inactive | 13.4 |  | 11.1 | 16.3 | 10.6 | inactive | inactive |  | 
CCOC(=O)c1c(Nc2c(C)n(C)n(-c3ccccc3)c2=O)csc1N | 25.3 |  | 22 | 23.8 | 22.1 | 20.2 | 16.4 |  |  | 18.2 | MIC [12]: 39 µg/mL (≈ 105 µM); MIC (Bacillus subtilis [13]): 19 µg/mL (≈ 51 µM); MIC (Aspergillus fumigatus [14]): 19 µg/mL (≈ 51 µM); MIC (Geotrichum candidum [15]): 39 µg/mL (≈ 105 µM); MIC (Escherichia coli [16]): 19 µg/mL (≈ 51 µM); MIC (Candida albicans [17]): 78 µg/mL (≈ 209 µM); MIC (Pseudomonas aeruginosa [18]): 39 µg/mL (≈ 105 µM); MIC (Staphylococcus aureus [19]): 39 µg/mL (≈ 105 µM); zone of inhibition at 10000 µg/mL (Pseudomonas aeruginosa [11]): 20.8 mm
CN[C@@H]1[C@H](O[C@H]2[C@H](O[C@H]3[C@H](O)[C@@H](O)[C@H](N=C(N)N)[C@@H](O)[C@@H]3N=C(N)N)O[C@@H](C)[C@]2(O)C=O)O[C@@H](CO)[C@H](O)[C@H]1O [STREPTOMYCIN] |  |  |  |  |  |  |  |  |  |  | zone of inhibition at 30000 µg/mL (Staphylococcus aureus [2]): 25 mm; zone of inhibition at 30000 µg/mL (Bacillus subtilis [3]): 29 mm
Cc1c(NC(=O)CC(=O)C(=O)NN)c(=O)n(-c2ccccc2)n1C | 14.4 |  | 13.4 |  | 11.2 | 17.2 |  | inactive | inactive | 13.4 | diameter of the inhibition zone (DIZ) (Candida albicans [10]): inactive
Cc1c(Nc2csc3ncn(N)c(=N)c23)c(=O)n(-c2ccccc2)n1C |  | inactive |  |  |  |  |  | inactive | inactive |  | diameter of the inhibition zone (DIZ) (Bacillus subtilis [4]): inactive; diameter of the inhibition zone (DIZ) (Geotrichum candidum [6]): inactive; diameter of the inhibition zone (DIZ) (Aspergillus fumigatus [8]): inactive; diameter of the inhibition zone (DIZ) (Staphylococcus aureus [9]): inactive; diameter of the inhibition zone (DIZ) (Candida albicans [10]): inactive
CCO/C=N\c1scc(Nc2c(C)n(C)n(-c3ccccc3)c2=O)c1C#N | 19.2 |  | 17.4 | 13.8 | 19.2 | 18.4 | 14.2 |  |  | 8.5 | MIC [12]: 625 µg/mL (≈ 1640 µM); MIC (Bacillus subtilis [13]): 39 µg/mL (≈ 102 µM); MIC (Aspergillus fumigatus [14]): 78 µg/mL (≈ 204 µM); MIC (Geotrichum candidum [15]): 78 µg/mL (≈ 204 µM); MIC (Escherichia coli [16]): 156 µg/mL (≈ 409 µM); MIC (Candida albicans [17]): 156 µg/mL (≈ 409 µM); MIC (Pseudomonas aeruginosa [18]): 78 µg/mL (≈ 204 µM); MIC (Staphylococcus aureus [19]): 78 µg/mL (≈ 204 µM); zone of inhibition at 10000 µg/mL (Pseudomonas aeruginosa [11]): 16.2 mm
Cc1c(NC(=O)/C=C/c2cccs2)c(=O)n(-c2ccccc2)n1C | 11.2 | inactive |  |  | 14.2 | 11 | 13.4 | inactive | inactive |  | diameter of the inhibition zone (DIZ) (Geotrichum candidum [6]): inactive
CCC(C)n1ncn(-c2ccc(N3CCN(c4ccc(OCC5COC(Cn6cncn6)(c6ccc(Cl)cc6Cl)O5)cc4)CC3)cc2)c1=O (centres undefined) [ITRACONAZOLE] |  |  |  |  |  |  |  |  |  |  | zone of inhibition at 30000 µg/mL [1]: 22 mm
Cc1c(Nc2csc3ncnc(N)c23)c(=O)n(-c2ccccc2)n1C | 15.2 |  | 12.8 | 10.4 | 12.5 | 13.9 | 11 | inactive |  | 13.4 | 
Cc1c(Nc2csc3c2C(=O)N[S+]([O-])N3)c(=O)n(-c2ccccc2)n1C (centres undefined) | 19.2 |  | 14.4 |  | 15.1 | 18.3 | 13.4 | inactive | inactive | 10.6 | 
Cc1c(Nc2csc(NC(=O)CCl)c2C#N)c(=O)n(-c2ccccc2)n1C | 24.1 |  | 18.3 | 16.2 | 20.1 | 19.4 | 15.4 |  |  | 11.2 | MIC [12]: 313 µg/mL (≈ 779 µM); MIC (Bacillus subtilis [13]): 19 µg/mL (≈ 47.3 µM); MIC (Aspergillus fumigatus [14]): 39 µg/mL (≈ 97 µM); MIC (Geotrichum candidum [15]): 78 µg/mL (≈ 194 µM); MIC (Escherichia coli [16]): 78 µg/mL (≈ 194 µM); MIC (Candida albicans [17]): 156 µg/mL (≈ 388 µM); MIC (Pseudomonas aeruginosa [18]): 39 µg/mL (≈ 97 µM); MIC (Staphylococcus aureus [19]): 39 µg/mL (≈ 97 µM); zone of inhibition at 10000 µg/mL (Pseudomonas aeruginosa [11]): 18.9 mm
Cc1c(Nc2csc(N)c2C(N)=O)c(=O)n(-c2ccccc2)n1C |  | inactive |  |  |  |  |  | inactive | inactive |  | diameter of the inhibition zone (DIZ) (Bacillus subtilis [4]): inactive; diameter of the inhibition zone (DIZ) (Geotrichum candidum [6]): inactive; diameter of the inhibition zone (DIZ) (Aspergillus fumigatus [8]): inactive; diameter of the inhibition zone (DIZ) (Staphylococcus aureus [9]): inactive; diameter of the inhibition zone (DIZ) (Candida albicans [10]): inactive
Cc1c(Nc2csc(N)c2C#N)c(=O)n(-c2ccccc2)n1C | 27.2 |  | 22.4 | 24.4 | 24.3 | 23.9 | 17.2 |  |  | 18.9 | MIC [12]: 39 µg/mL (≈ 120 µM); MIC (Bacillus subtilis [13]): 9.5 µg/mL (≈ 29.2 µM); MIC (Aspergillus fumigatus [14]): 19 µg/mL (≈ 58.4 µM); MIC (Geotrichum candidum [15]): 19 µg/mL (≈ 58.4 µM); MIC (Escherichia coli [16]): 19 µg/mL (≈ 58.4 µM); MIC (Candida albicans [17]): 39 µg/mL (≈ 120 µM); MIC (Pseudomonas aeruginosa [18]): 39 µg/mL (≈ 120 µM); MIC (Staphylococcus aureus [19]): 19 µg/mL (≈ 58.4 µM); zone of inhibition at 10000 µg/mL (Pseudomonas aeruginosa [11]): 22.8 mm
